Source: ChEMBL document CHEMBL1155469, “Peptide nucleic acids conjugated to short basic peptides show improved pharmacokinetics and antisense activity in adipose tissue” (J Med Chem, 2010)
pIC50: −log10 of the molar value.

system: BCL1; assay: Inhibition of PTEN expression in mouse BCL1 cells after 62 hrs by Western blotting; type: functional, cell-based; details: BCL1, 62 h
Method in brief: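 BCL1 cells were grown in DMEM with 10% FBS at 37 °C, 5% CO2. Compound was delivered to 2×10^6 cells by electroporation (200 V, 1000 uF, 13 ohms), and cells were harvested 62 h later. Western blot of RIPA lysates used rabbit anti-PTEN and anti-CD40 (1:1000) with HRP secondary and ECL detection. PTEN was normalized to CD40. n=3, mean ± SD.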

Row | Compound | pIC50
1 | Cc1cn(CC(=O)N(CCN)CC(=O)NCCN(CC(=O)NCCN(CC(=O)NCCN(CC(=O)NCCN(CC(=O)NCCN(CC(=O)NCCN(CC(=O)NCCN(CC(=O)NCCN(CC(=O)NCCN(CC(=O)NCCN(CC(=O)NCCN(CC(=O)NCCN(CC(=O)NCCN(CC(=O)NCCN(CC(=O)N[C@@H](CCCCN)C(N)=O)C(=O)Cn2cnc3c(=O)[nH]c(N)nc32)C(=O)Cn2cnc3c(N)ncnc32)C(=O)Cn2cnc3c(N)ncnc32)C(=O)Cn2cnc3c(N)ncnc32)C(=O)Cn2cnc3c(=O)[nH]c(N)nc32)C(=O)Cn2cnc3c(N)ncnc32)C(=O)Cn2cnc3c(=O)[nH]c(N)nc32)C(=O)Cn2cnc3c(N)ncnc32)C(=O)Cn2cc(C)c(=O)[nH]c2=O)C(=O)Cn2ccc(N)nc2=O)C(=O)Cn2ccc(N)nc2=O)C(=O)Cn2cnc3c(N)ncnc32)C(=O)Cn2ccc(N)nc2=O)C(=O)Cn2cc(C)c(=O)[nH]c2=O)c(=O)[nH]c1=O | 5.52
2 | Cc1cn(CC(=O)N(CCNC(=O)CN(CCNC(=O)CN(CCNC(=O)CN(CCNC(=O)CN(CCNC(=O)CN(CCNC(=O)CN(CCN)C(=O)Cn2cnc3c(N)ncnc32)C(=O)Cn2cc(C)c(=O)[nH]c2=O)C(=O)Cn2cnc3c(N)ncnc32)C(=O)Cn2cnc3c(=O)[nH]c(N)nc32)C(=O)Cn2cc(C)c(=O)[nH]c2=O)C(=O)Cn2cc(C)c(=O)[nH]c2=O)CC(=O)NCCN(CC(=O)NCCN(CC(=O)NCCN(CC(=O)NCCN(CC(=O)NCCN(CC(=O)NCCN(CC(=O)NCCN(CC(=O)NCCN(CC(=O)N[C@@H](CCCCN)C(N)=O)C(=O)Cn2cnc3c(N)ncnc32)C(=O)Cn2cnc3c(=O)[nH]c(N)nc32)C(=O)Cn2cnc3c(N)ncnc32)C(=O)Cn2cc(C)c(=O)[nH]c2=O)C(=O)Cn2ccc(N)nc2=O)C(=O)Cn2ccc(N)nc2=O)C(=O)Cn2cnc3c(N)ncnc32)C(=O)Cn2ccc(N)nc2=O)c(=O)[nH]c1=O | 5.49
3 | Cc1cn(CC(=O)N(CCNC(=O)CN(CCNC(=O)CN(CCNC(=O)CN(CCNC(=O)CN(CCN)C(=O)Cn2cnc3c(N)ncnc32)C(=O)Cn2cnc3c(=O)[nH]c(N)nc32)C(=O)Cn2cc(C)c(=O)[nH]c2=O)C(=O)Cn2cc(C)c(=O)[nH]c2=O)CC(=O)NCCN(CC(=O)NCCN(CC(=O)NCCN(CC(=O)NCCN(CC(=O)NCCN(CC(=O)NCCN(CC(=O)NCCN(CC(=O)NCCN(CC(=O)NCCN(CC(=O)NCCN(CC(=O)N[C@@H](CCCCN)C(N)=O)C(=O)Cn2cnc3c(N)ncnc32)C(=O)Cn2cnc3c(=O)[nH]c(N)nc32)C(=O)Cn2cnc3c(N)ncnc32)C(=O)Cn2cnc3c(=O)[nH]c(N)nc32)C(=O)Cn2cnc3c(N)ncnc32)C(=O)Cn2cc(C)c(=O)[nH]c2=O)C(=O)Cn2ccc(N)nc2=O)C(=O)Cn2ccc(N)nc2=O)C(=O)Cn2cnc3c(N)ncnc32)C(=O)Cn2ccc(N)nc2=O)c(=O)[nH]c1=O | 5.62

Continued, values first:

Row | pIC50 | Compound
4 | 6.00 | Cc1cn(CC(=O)N(CCNC(=O)CN(CCN)C(=O)Cn2ccc(N)nc2=O)CC(=O)NCCN(CC(=O)NCCN(CC(=O)NCCN(CC(=O)NCCN(CC(=O)NCCN(CC(=O)NCCN(CC(=O)NCCN(CC(=O)NCCN(CC(=O)NCCN(CC(=O)NCCN(CC(=O)NCCN(CC(=O)NCCN(CC(=O)NCCN(CC(=O)N[C@@H](CCCCN)C(N)=O)C(=O)Cn2cnc3c(N)ncnc32)C(=O)Cn2ccc(N)nc2=O)C(=O)Cn2cnc3c(N)ncnc32)C(=O)Cn2cc(C)c(=O)[nH]c2=O)C(=O)Cn2ccc(N)nc2=O)C(=O)Cn2cc(C)c(=O)[nH]c2=O)C(=O)Cn2cnc3c(N)ncnc32)C(=O)Cn2ccc(N)nc2=O)C(=O)Cn2cnc3c(N)ncnc32)C(=O)Cn2ccc(N)nc2=O)C(=O)Cn2cnc3c(=O)[nH]c(N)nc32)C(=O)Cn2cnc3c(N)ncnc32)C(=O)Cn2ccc(N)nc2=O)c(=O)[nH]c1=O
5 | 5.66 | COCCO[C@@H]1[C@H](OP(=O)(S)OC[C@H]2O[C@@H](n3cc(C)c(=O)[nH]c3=O)C[C@@H]2OP(=O)(S)OC[C@H]2O[C@@H](n3cnc4c(N)ncnc43)[C@H](OCCOC)[C@@H]2OP(=O)(S)OC[C@H]2O[C@@H](n3cnc4c(=O)[nH]c(N)nc43)[C@H](OCCOC)[C@@H]2OP(=O)(S)OC[C@H]2O[C@@H](n3cnc4c(N)ncnc43)[C@H](OCCOC)[C@@H]2OP(=O)(S)OC[C@H]2O[C@@H](n3cnc4c(=O)[nH]c(N)nc43)[C@H](OCCOC)[C@@H]2OP(=O)(S)OC[C@H]2O[C@@H](n3cnc4c(N)ncnc43)[C@H](OCCOC)[C@@H]2OP(=O)(S)OC[C@H]2O[C@@H](n3cnc4c(N)ncnc43)[C@H](OCCOC)[C@@H]2OP(=O)(S)OC[C@H]2O[C@@H](n3cnc4c(N)ncnc43)[C@H](OCCOC)[C@@H]2OP(=O)(S)OC[C@H]2O[C@@H](n3cnc4c(=O)[nH]c(N)nc43)[C@H](OCCOC)[C@@H]2O)[C@@H](COP(=O)(S)O[C@H]2[C@@H](OCCOC)[C@H](n3ccc(N)nc3=O)O[C@@H]2COP(=O)(S)O[C@H]2[C@@H](OCCOC)[C@H](n3cnc4c(N)ncnc43)O[C@@H]2COP(=O)(S)O[C@H]2[C@@H](OCCOC)[C@H](n3ccc(N)nc3=O)O[C@@H]2COP(=O)(S)O[C@H]2C[C@H](n3cc(C)c(=O)[nH]c3=O)O[C@@H]2COP(=O)(S)O[C@H]2C[C@H](n3cc(C)c(=O)[nH]c3=O)O[C@@H]2COP(=O)(S)O[C@H]2C[C@H](n3cc(C)c(=O)[nH]c3=O)O[C@@H]2COP(=O)(S)O[C@H]2[C@@H](OCCOC)[C@H](n3cnc4c(=O)[nH]c(N)nc43)O[C@@H]2COP(=O)(S)O[C@H]2[C@@H](OCCOC)[C@H](n3cnc4c(N)ncnc43)O[C@@H]2COP(=O)(S)O[C@H]2C[C@H](n3cc(C)c(=O)[nH]c3=O)O[C@@H]2COP(=O)(S)O[C@H]2[C@@H](OCCOC)[C@H](n3cnc4c(N)ncnc43)O[C@@H]2CO)O[C@H]1n1ccc(N)nc1=O (stereo not given in full)
